# In the library only some 2.6% were active in any assay of this set; here they are far more common.
# SENP7 block = blocks the human protease SENP7. inhibition, % at 5 µM. 330,000 compounds, 1.5% hits. recombinant SENP7, Z-RLRGG-aminoluciferin luminescence, 40 min. Q9BQF6;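 active = inhibition above about 50% at the single test dose, limit read from the data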;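 also: plate controls were DMSO with enzyme for no effect and no enzyme buffer wells for full effect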
# SENP8 block-1 = blocks human SENP8 cleavage of Nedd8 substrate | recombinant SENP8, Nedd8 substrate fluorescence | inhibition, % at 20 µM | 360,000 compounds, 0.64% hits | AID 602440; in the data active = inhibition mostly above about 40%, no sharp cut-off; inactive = mostly below about 27%
# Platelet DG rel = platelet dense granule release activity. human platelet-rich plasma, SFLLRN dense granule ATP release, luminescence. inhibition, %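 (compounds screened at 7.5 µM in platelet-rich plasma)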. 300,000 compounds, 0.22% hits;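 active = mean replicate score, as percent of positive control, at or above 50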
# SENP6 block = blocks the human protease SENP6; Q9GZR1; Recombinant SENP6 catalytic domain, aminoluciferin luminescence; inhibition, % at 10 µM; 330,000 compounds, 1.8% hits; AID 2599;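 active = inhibition above about 50% at the single tested dose, limit read from the data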;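 also: plate controls were DMSO wells with enzyme for no effect and DMSO wells lacking enzyme for full effect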
# Target sequence (Q9GZR1 628-1112 limits assumed): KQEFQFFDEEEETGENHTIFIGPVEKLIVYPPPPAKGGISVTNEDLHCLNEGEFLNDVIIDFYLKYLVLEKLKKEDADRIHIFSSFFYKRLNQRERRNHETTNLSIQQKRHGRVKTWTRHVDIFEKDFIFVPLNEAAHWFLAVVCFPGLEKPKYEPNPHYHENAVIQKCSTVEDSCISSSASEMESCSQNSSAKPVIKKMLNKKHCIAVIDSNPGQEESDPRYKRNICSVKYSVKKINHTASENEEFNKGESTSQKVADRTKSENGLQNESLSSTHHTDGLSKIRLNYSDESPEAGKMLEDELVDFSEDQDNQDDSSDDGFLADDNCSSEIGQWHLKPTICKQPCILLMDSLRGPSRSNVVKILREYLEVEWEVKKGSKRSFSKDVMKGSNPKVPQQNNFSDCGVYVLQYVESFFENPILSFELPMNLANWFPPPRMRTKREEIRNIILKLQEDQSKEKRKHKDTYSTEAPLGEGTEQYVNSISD
# SENP1 FRET inh = inhibitors of human SENP1 SUMO protease catalytic domain; recombinant SENP1 catalytic domain, CyPet-SUMO1-YPet FRET cleavage; Q9P0U3; 360,000 compounds, 0.21% hits; inhibition, % at 10 µM;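 active = inhibition at least 30% at 10 µM, raw YFP signal under a set limit, fluorescence ratio 0.5 to 1.5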;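 also: 0% = enzyme with DMSO and 100% = no enzyme wells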
#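 Test system: human SENP1 catalytic domain; medium: Tris pH 8 buffer plus EDTA, NaCl, BME, BSA, NP40, catalase; incubation: 50 min reaction at room temperature; technique: FRET, CFP and YFP emission; controls: no-enzyme low control and enzyme-plus-DMSO high control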
# SENP8 block-2 = SENP8 protease inhibition; Q96LD8; purified SENP8, Z-RLRGG-aminoluciferin cleavage, luminescence; inhibition, % at 10 µM; 330,000 compounds, 1.2% hits; AID 2540; in the data active = inhibition above about 50%
# Active calls of the source: *; ? = inconclusive; · = not tested or not shown.
SMILES,SENP7 block,SENP8 block-1,Platelet DG rel,SENP6 block,SENP1 FRET inh,SENP8 block-2
COc1ccc(N=Nc2nc3ccc(Br)cc3n2C)cc1,·,64.3*,10.6,·,57.5,·
CN(C)c1ccc(N=Nc2ccccc2C(=O)OCC(=O)N2CCCCCC2)cc1,-2.1,56.6*,-0.2,7.3,4.4,-5.6
CN(C(=O)c1ccc(NC(=O)Cc2ccc(NC(=O)C3CCN(C(=O)C4CC4)CC3)cc2)cc1)C1CCCC1,·,6.2,·,·,1.2,·
O=C(c1cc(-c2cccc(O)c2)on1)N1CCCCCC1,16.2,11.7,-10.4,37.3,0.5,20.2
COC(=O)[C@@]12C[C@@H](CC(=O)N3CCN(C(=O)C4CC4)CC3)C(=O)N(Cc3ccc4c(c3)OCO4)C1=CCC(C)(C)C2,·,17.4,·,·,1.5,·
CCOC(=O)N1CCN(c2cc(NCCC(=O)O)c3c4c(onc24)-c2ccccc2C3=O)CC1,26.0,88.0*,·,48.2,100.3,26.1
N#C/C(=N/Nc1ccc(OC(F)(F)F)cc1)C(N)=S,-54.6,46.1*,-1.3,79.2*,-0.8,49.1
COc1ccc(-c2noc(-c3ccccc3-c3ccccc3)n2)cc1,-4.0,19.4,-2.1,-6.3,2.6,1.1
CC(=S)/C=C1\Sc2ccccc2N1C,3.0,28.6,8.8,1.2,-1.4,4.7
O=C(Nc1cccc(C(=O)Nc2ccc(Cl)cn2)c1)c1ccccc1,9.1,8.0,-1.2,7.8,1.1,-3.7
O=C1c2ccccc2C(=O)c2c(NCCCN(CCO)CCO)cccc21,-3.0,43.7*,3.0,9.3,5.0,3.7
Nc1ccn([C@@H]2O[C@H](CNCc3ccc(OCC(=O)Nc4nccs4)cc3)[C@@H](O)[C@H]2O)c(=O)n1,·,11.2,·,·,0.3,·
Fc1ccccc1-c1nc2ccccc2[nH]1,75.9*,-49.1,4.0,74.1*,2.4,62.8*
Cc1cc(/C=N/Nc2ccc([N+](=O)[O-])cn2)c(C)n1-c1ccc(C(=O)O)cc1,1.6,49.9*,2.1,1.9,-1.7,-3.5
CN(CC(=O)Nc1ccccc1Cl)C(=O)CN1C(=O)C2CC=CCC2C1=O (stereo unspecified),-2.8,11.0,·,0.3,0.5,8.1
CC(Nc1cc(N2CCOCC2)ccc1[N+](=O)[O-])c1ccccc1 (stereo unspecified),1.5,20.0,6.8,-5.9,1.0,-3.6
CC(NC(=O)C1CCN(C(=O)Nc2ccccc2)CC1)c1ccccc1Cl (stereo unspecified),1.6,20.3,·,4.2,2.5,0.4
Nc1cc2sc(-c3ccc(C(=O)O)cc3)nc2cc1Cl,100.4*,-308.0,76.9*,97.2*,-26.3,97.7*
COc1cc(/C=C2\C(=O)N(CCC#N)N=C2C)c(Br)cc1OC(C)C,23.7,46.3*,9.6,40.4,0.2,3.8
Cc1ccc(/C=C2\CCC(C3CCCC3)C2=O)cc1 (stereo unspecified),75.1*,6.8,-0.6,88.9*,3.6,40.4
CCCOc1ncnc2c1[nH]c1ccc(OC)cc12,80.9*,-396.4,3.9,77.1*,1.0,63.1*
COc1ccc(NC(=O)N2CCCc3ccccc32)cc1OC,2.2,4.1,-0.1,6.0,1.4,1.6
COc1ccc(/C=N/N=C(\N)c2nonc2N)cc1,·,11.8,67.5*,·,0.3,·
CC1CCN(c2nc3ccc(C(=O)O)cc3s2)CC1,96.2*,21.0,-1.7,97.4*,-1.5,97.1*
CN(C)c1ccc(CNC(=O)c2cc(S(=O)(=O)N3CCOCC3)cn2C)cc1,-2.2,14.4,?,1.7,-3.0,-1.7
SMILES,SENP7 block,SENP8 block-1,Platelet DG rel,SENP6 block,SENP1 FRET inh,SENP8 block-2
COC(=O)c1cccc(NC(=O)c2ccc3c(c2)C(=O)N(CC2CCCO2)C3=O)c1 (stereo unspecified),3.3,3.0,1.7,-15.6,-0.3,3.9
CCOC(=O)N(C)c1c(CC)nc2c(OCc3ccc(Cl)cc3)cccn12,·,-5.0,·,·,-1.8,·
COC(=O)[C@]12CCCCC=C1N(CCC1=CCCCC1)C(=O)[C@H](CC(=O)NCC13CC4CC(CC(C4)C1)C3)C2,·,5.8,·,·,2.1,·
Cc1[nH]n(-c2ccccc2)c(=O)c1C=Nc1ccc(S(=O)(=O)Nc2nccs2)cc1,-2.2,43.6*,0.1,1.6,3.1,-4.3
COc1cccc(NC(=O)CN(C)C(=O)CSCC(=O)Nc2ccc(C)cc2)c1,9.3,1.7,·,-1.9,1.6,9.0
Cc1ccc(C=C2SC(=S)N(CCCC(=O)Nc3cccc(C(=O)O)c3)C2=O)cc1,·,25.9,·,·,3.5,·
CCc1ccc(NC(=O)CSc2nncn2-c2cccnc2)cc1,-8.2,-3.9,0.3,-9.2,-5.8,-11.3
Cc1cccc(NC(=O)CNC(=O)c2ccc3c(c2)OCO3)n1,-14.4,5.8,23.2,-2.9,1.3,-2.1
O=C(Nc1ccc2ccccc2c1)c1cccc([N+](=O)[O-])c1,19.4,20.1,13.0,-17.1,0.8,-4.5
C=Cc1ncc(OC)c2c1[nH]c1ccccc12,0.4,-244.1,-4.1,-13.8,0.1,-3.1
O=C(O)c1cc(NN=Nc2cccc(S(=O)(=O)O)c2)cc([N+](=O)[O-])c1,-9.2,20.0,3.3,-12.2,0.3,-5.2
Cc1ccc(/C=C/C2=NN(Cc3ccccc3)C(=O)CC2)cc1,-3.7,-3.0,-0.6,-28.1,1.6,-4.9
CCN(CC)c1ccc(/C=C/c2nc3ccccc3s2)cc1,94.6*,·,17.9,86.2*,·,94.1*
O=C(C[C@H]1C(=O)N(c2ccccc2)C[C@@H]1Cc1ccccc1)Nc1ccccc1,·,14.6,·,·,0.6,·
O=C1NC(=Nc2ccccc2)S/C1=C\c1cccs1,43.1,16.7,1.3,69.4*,-1.4,59.2*
COc1ccc(Br)cc1CNc1ccc(O)cc1,57.9*,60.9*,·,6.4,0.7,-5.7
Cc1ccc(/C=C2\SC(=S)N(CCC(=O)NNS(=O)(=O)c3ccccc3)C2=O)cc1,-3.5,59.2*,4.5,-2.6,-2.6,4.4
CCCCC[n+]1ccn(C2=C([O-])c3ccccc3C(=O)/C2=N\S(=O)(=O)c2ccc(Br)cc2)c1,6.5,80.1*,5.2,34.6,4.7,15.8
CC12CCC(/C(=C/NNc3ccc([N+](=O)[O-])cc3[N+](=O)[O-])C1=O)C2(C)C (stereo unspecified),·,30.4*,·,·,3.9,·
C[C@H](CO)N1C[C@H](C)[C@@H](CN(C)S(=O)(=O)c2ccccc2)Oc2ccc(NC(=O)NC3CCCCC3)cc2C1=O,-8.5,3.3,·,-6.7,2.0,-3.1
Cc1cc(=O)n2nc(N3CCCC(C(=O)NCc4ccccc4)C3)sc2n1 (stereo unspecified),-7.1,6.9,69.2*,3.7,-1.3,9.7
Cc1c(C)c2ccc(OC(C)C(=O)NCCCN3CCOCC3)c(C)c2oc1=O (stereo unspecified),-6.8,-275.4,12.9,-13.2,2.0,0.6
COc1cc(/C=C2\CC(C(C)(C)C)C/C(=C\c3cc(OC)c(OC)c(OC)c3)C2=O)cc(OC)c1OC (stereo unspecified),2.2,20.7,4.7,0.7,37.3*,-1.0
Cc1ccc(Sc2ncccc2O)cc1,-3.9,10.4,3.7,-1.5,0.6,-5.9
CCOC(=O)c1c(C)[nH]c(N=Nc2ccccc2Cl)c1C,30.8,34.9,2.6,-1.7,0.7,16.6
